Measurements reported in ChEMBL document CHEMBL4152209, “Synthesis of 7β-hydroxy-8-ketone opioid derivatives with antagonist activity at mu- and delta-opioid receptors” (Eur J Med Chem, 2018).
Calls of active or inactive are those of the source. No cut-off for these calls is given here.

Columns and labels:
[1] = molecular target: T1, Delta-type opioid receptor (Homo sapiens, UniProt P41143); assay: Displacement of [3H]diprenorphine from human DOR expressed in African green monkey COS1 cell membranes at 10 uM incubated for 1 hr by scintillation counting method
T1 sequence (P41143 whole entry): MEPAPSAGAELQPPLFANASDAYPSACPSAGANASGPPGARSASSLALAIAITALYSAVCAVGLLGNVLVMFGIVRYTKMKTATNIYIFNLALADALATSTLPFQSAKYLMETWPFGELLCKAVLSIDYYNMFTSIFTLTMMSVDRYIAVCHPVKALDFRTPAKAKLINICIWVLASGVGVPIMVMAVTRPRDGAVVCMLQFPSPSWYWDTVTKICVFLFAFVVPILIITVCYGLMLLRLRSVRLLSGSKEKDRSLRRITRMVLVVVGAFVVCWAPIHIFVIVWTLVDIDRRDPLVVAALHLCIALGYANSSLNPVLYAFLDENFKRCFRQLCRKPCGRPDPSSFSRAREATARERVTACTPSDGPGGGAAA

[2] = molecular target: T1, Delta-type opioid receptor; assay: Displacement of [3H]diprenorphine from human DOR expressed in African green monkey COS1 cell membranes at 1 uM incubated for 1 hr by scintillation counting method
[3] = molecular target: Kappa-type opioid receptor (Homo sapiens) (UniProt P41145); details: at 1 µM
Chain of Kappa-type opioid receptor (Homo sapiens) (P41145 whole entry): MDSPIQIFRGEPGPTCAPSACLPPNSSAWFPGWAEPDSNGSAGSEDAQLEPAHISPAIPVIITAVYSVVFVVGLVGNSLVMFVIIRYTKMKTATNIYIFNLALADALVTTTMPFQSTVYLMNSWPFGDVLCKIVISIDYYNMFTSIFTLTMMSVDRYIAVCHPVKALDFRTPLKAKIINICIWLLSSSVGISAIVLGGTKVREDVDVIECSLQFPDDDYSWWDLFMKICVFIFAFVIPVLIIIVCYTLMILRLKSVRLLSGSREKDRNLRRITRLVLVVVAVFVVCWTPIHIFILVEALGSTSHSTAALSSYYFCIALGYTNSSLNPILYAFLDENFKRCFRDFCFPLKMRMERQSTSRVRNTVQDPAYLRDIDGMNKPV

[4] = molecular target: T1, Delta-type opioid receptor; assay: Antagonist activity at human DOR expressed in African green monkey COS1 cell membranes assessed as inhibition of SNC80-induced [35S]GTPgS binding at 50 uM by scintillation counting method; type: functional
Summary of the method: (§1)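 Antagonism in [35S]GTPγS binding used 5 µg of hMOR or hDOR transfected-cell membranes, 1 h at 23 °C, in Tris-HCl pH 7.3 with MgCl₂, NaCl, EDTA, 30 µM GDP and 0.2 nM [35S]GTPγS. Test ligands at 20 or 50 µM were co-incubated with DAMGO (1 µM, MOR) or SNC80 (DOR). Read by filtration and scintillation; n=3 in triplicate.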

[5] = molecular target: T1, Delta-type opioid receptor; assay: Agonist activity at human DOR expressed in African green monkey COS1 cell membranes assessed as stimulation of [35S]GTPgS binding at 50 uM by scintillation counting method; type: functional
Summary of the method: (§2)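 Membranes (5 µg) from stably transfected cells expressing hMOR or hDOR were incubated 1 h at 23 °C in 50 mM Tris-HCl pH 7.3 with 5 mM MgCl₂, 100 mM NaCl, 1 mM EDTA, 30 µM GDP and 0.2 nM [35S]GTPγS. Reference opioids were used at 1 or 10 µM and test ligands at 20 or 50 µM. Nonspecific binding was taken with 10 µM GTP. Samples were filtered and counted; three experiments in triplicate.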

[6] = molecular target: T2, Mu-type opioid receptor (Homo sapiens, UniProt P35372); details: at 1 µM
T2 sequence (P35372 whole entry): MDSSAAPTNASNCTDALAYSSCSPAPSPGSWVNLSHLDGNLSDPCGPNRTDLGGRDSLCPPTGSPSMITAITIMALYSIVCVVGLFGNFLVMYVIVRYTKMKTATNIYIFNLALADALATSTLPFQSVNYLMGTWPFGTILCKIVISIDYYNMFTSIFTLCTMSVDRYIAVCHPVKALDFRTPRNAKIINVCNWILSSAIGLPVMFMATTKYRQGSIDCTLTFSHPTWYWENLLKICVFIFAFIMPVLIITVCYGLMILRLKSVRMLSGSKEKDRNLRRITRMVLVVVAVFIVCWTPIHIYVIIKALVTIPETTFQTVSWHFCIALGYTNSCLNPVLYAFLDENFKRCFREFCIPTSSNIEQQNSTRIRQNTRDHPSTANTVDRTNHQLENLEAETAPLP

[7] = system: HEK293; assay: Toxicity in HEK293 cells assessed as reduction in cell viability at <100 uM incubated for 24 hrs by cell-titer Glo reagent based assay; details: human, hek293, 24 h
Summary of the method: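 HEK-293 cells, 9000 per well, were switched to Opti-MEM and exposed to compound (0.1–100 µM) for 24 h. Viability was read as lysate ATP by CellTiter-Glo luminescence.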

[8] = molecular target: T2, Mu-type opioid receptor; assay: Antagonist activity at human MOR expressed in African green monkey COS1 cell membranes assessed as inhibition of DAMGO-induced [35S]GTPgS binding at 50 uM by scintillation counting method; type: functional; summary of the method: as §1
[9] = molecular target: T1, Delta-type opioid receptor; assay: Agonist activity at human DOR expressed in African green monkey COS1 cell membranes assessed as stimulation of [35S]GTPgS binding at 20 uM by scintillation counting method; type: functional; summary of the method: as §2
[10] = molecular target: Kappa-type opioid receptor (Homo sapiens) (UniProt P41145); details: at 10 µM
[11] = molecular target: T2, Mu-type opioid receptor; details: at 10 µM
[12] = molecular target: T2, Mu-type opioid receptor; assay: Antagonist activity at human MOR expressed in African green monkey COS1 cell membranes assessed as inhibition of DAMGO-induced [35S]GTPgS binding at 20 uM by scintillation counting method; type: functional; summary of the method: as §1
[13] = molecular target: T1, Delta-type opioid receptor; assay: Displacement of [3H]diprenorphine from human DOR expressed in African green monkey COS1 cell membranes incubated for 1 hr by scintillation counting method
Summary of the method: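 hDOR membranes from stably transfected cells, diluted in 50 mM Tris-HCl pH 7.4 with 1 mM EDTA, were incubated with 1 nM [3H]diprenorphine (KD 1.1 nM; Bmax 4.7 pmol/mg) and competitor (1 × 10⁻⁷ to 5 × 10⁻⁵ M) for 1 h at 23 °C. Samples were then filtered on PEI-soaked GF/B and counted by scintillation. Ki was derived from KD; three experiments in triplicate.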

[14] = molecular target: T2, Mu-type opioid receptor; assay: Displacement of [3H]diprenorphine from human MOR expressed in African green monkey COS1 cell membranes incubated for 1 hr by scintillation counting method

SMILES | inhibition [1] [%] | inhibition [2] [%] | inhibition [3] [%] | inhibition [4] | Activity [5] | inhibition [6] [%] | Activity [7] | inhibition [8] | Activity [9] | inhibition [10] [%] | inhibition [11] [%] | inhibition [12] | Ki [13] [nM] | Ki [14] [nM]
Oc1ccc2c3c1O[C@H]1c4[nH]c5ccccc5c4C[C@@]4(O)[C@@H](C2)N(CC2CC2)CC[C@]314 | 94 | 94 |  |  |  |  |  |  |  |  |  |  |  | 
COC(=O)N1CC[C@]23c4c5ccc(O)c4O[C@H]2[C@@H](O)[C@H](O)C(=O)[C@H]3[C@H]1C5 | 63 | 24 | 6 | Active | inactive | 8 | Non-Toxic | Active | inactive | 21 | 48 | Active | 1130 to 1830 | 1080 to 2580
COC(=O)N1CC[C@]23c4c5ccc(OC)c4O[C@H]2[C@@H](OC)C=C[C@H]3[C@H]1C5 | 10 | 2 | 6 |  |  | 3 |  |  |  | 2 | 11 |  |  | 
COC(=O)N1CC[C@]23c4c5ccc(O)c4O[C@H]2[C@@H](O)C=C[C@H]3[C@H]1C5 | 59 | 21 | 7 | Active | inactive | 16 | Non-Toxic | Active | inactive | 27 | 58 | Active | 1690 to 2630 | 814 to 1720
COC(=O)N1CC[C@]23c4c5ccc(OC(C)=O)c4O[C@H]2[C@@H](OC(C)=O)[C@H](O)C(=O)[C@H]3[C@H]1C5 | 51 | 22 | 4 |  |  | 7 | Non-Toxic |  |  | 8 | 9 |  |  | 
C[C@@H](NC(=O)[C@@H](N)Cc1ccc(O)cc1)C(=O)NCC(=O)N(C)[C@@H](Cc1ccccc1)C(=O)NCCO |  |  |  |  |  | 67 |  |  |  |  | 85 |  |  | 
COC(=O)N1CC[C@]23c4c5ccc(OC(C)=O)c4O[C@H]2[C@@H](OC(C)=O)C=C[C@H]3[C@H]1C5 | 9 | 1 | 0 |  |  | 1 |  |  |  | 1 | 3 |  |  | 
COC(=O)N1CC[C@]23c4c5ccc(OC)c4O[C@H]2[C@@H](OC)[C@H](O)C(=O)[C@H]3[C@H]1C5 | 19 | 5 | 5 |  |  | 5 | Non-Toxic |  |  | 0 | 5 |  |  | 
CN1CC[C@]23c4c5ccc(O)c4O[C@H]2[C@@H](O)C=C[C@H]3[C@H]1C5 | 63 | 31 |  |  | Active |  |  |  | Active |  |  |  |  | 
